# Only a sample is shown.
# PGC1a Ac signal – raises PGC1a acetylation signal in U2OS cells; U2OS PGC1a acetylation AlphaScreen, overnight; activation, % at 15.6 µM; 0.21% of 350,000 active; AID 651723;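 active = every replicate reaching activation of at least 50%, whatever the mean replicate activation; inconclusive = replicates that disagree or another doubt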;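 note: hits raise the AlphaScreen acetylation signal above neutral controls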
#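 System: flag-PGC1a/GCN5 U2OS cells / Input: 7000 cells/well / Compound: single test concentration per compound / Incubation: overnight compound treatment, 37 °C / Technique: AlphaScreen on lysates with anti-acetyl-lysine antibody, acceptor and donor beads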
# G6PC hep suppr – hepatocyte G6PC expression change via PGC-1a acetylation activation; shares compounds with PGC1a Ac signal; primary mouse hepatocytes, G6PC mRNA qPCR, forskolin; G6PC suppression (normalized activity, % of positive control; higher = more suppression), % at 26 µM; 240 tested, under 10 active;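 active = dose curves showing G6PC suppression whose half-maximal dose is at most twice the top valid dose; inconclusive = flat curves with moderate negative activity, or unreliable fits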;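 note: G6PC expression relative to GAPDH housekeeping gene as delta delta Ct; 0% = median of neutral control wells and 100% = median of positive control wells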
# Hep PCK1 suppr – hepatocyte PCK1 expression change via PGC-1a acetylation activation; primary mouse hepatocytes, PCK1 mRNA qPCR, forskolin-stimulated; shares compounds with PGC1a Ac signal; 230 tested, under 10 active; AID 743465; PCK1 expression decrease, unspecified at 26 µM;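 active = compounds lowering PCK1 expression whose fitted half-maximal concentration is at most twice the top tested dose; inconclusive = flat fit with moderate opposite-direction effect, or poor fit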;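 note: values are delta delta Ct of PCK1 relative to GAPDH; higher delta delta Ct means lower PCK1 expression so positive values indicate hits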
# PGC1a hep suppr – PGC-1a acetylation activator altering hepatocyte PGC-1a expression | primary mouse hepatocytes, PGC-1a mRNA qPCR, forskolin; top dose 26 µM | max activity (PGC-1a expression decrease), % | shares compounds with PGC1a Ac signal | 240 tested, under 10 active;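 active = compound lowering PGC-1a expression with fitted half-maximal concentration at most twice its top tested dose; inconclusive = flat curve with moderate opposite-direction effect, or poor fit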;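 note: 0% = neutral control wells median and 100% = positive control wells median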
# Starred values were filed as active, the others as inactive; ? = inconclusive; . = no result given; [ ] = another dose, or the depositor's remark.
SMILES,PGC1a Ac signal,G6PC hep suppr,Hep PCK1 suppr,PGC1a hep suppr
CN(Cc1ccccc1)C(=O)c1ccc2c(c1)NC(=O)C(N1CCOCC1)S2 (stereo unspecified),-49,.,.,.
C[C@@H]1CN([C@@H](C)CO)S(=O)(=O)c2ccc(C3=CCCCC3)cc2O[C@H]1CN(C)C,-48,.,.,.
CS(=O)(=O)c1nc(-c2ccccc2)cc(C(F)(F)F)n1,-64,.,.,.
O=C1c2ccccc2C(=O)c2c1oc(C(F)(F)F)c2C(=O)c1ccccc1,-45,.,.,.
O=C(Nc1ccc(-c2noc(CCc3ccccc3)n2)cc1)c1cccnc1,131*,28,2.8,-18
COCCCn1[nH]c2c3c(ccc2c1=O)C(=O)c1ccccc1C3=O,-46,.,.,.
CS(=O)(=O)N1CCCC(C(=O)NCc2ccccn2)C1 (stereo unspecified),-47,.,.,.
Cc1ccc(-c2nnc(N3CCN(C(=O)COc4ccccc4)CC3)c3ccccc23)cc1,94*,360,.,121
COc1ccc(Nc2nnc(-c3ccc(C(N)=O)cc3)c3ccccc23)cc1,89*,157,78,111
COc1ccc(/C=N/NC(=O)c2ccc(NC(=O)c3cccc([N+](=O)[O-])c3)cc2)c(OC)c1,-97,.,.,.
CCOC(=O)c1c(C)n(C)c2cc(Br)c(O)c(O)c12,-47,.,.,.
Clc1ccc(-c2csc(N3CCSCC3)n2)cc1,-45,-18,-17,29
COc1cccc(NC(=O)N2CCN(c3cccc(C)c3)C(C)C2)c1 (stereo unspecified),-45,.,.,.
C[C@@H]1CN([C@@H](C)CO)S(=O)(=O)c2ccc(-c3ccccc3)cc2O[C@@H]1CN(C)C(=O)c1ccccc1F,-42,.,.,.
Cc1nc2ccccc2nc(C)c1=NO,-48,.,.,.
Cc1cccc(S(=O)(=O)N(C)C[C@@H]2OCc3cn(nn3)CCCC(=O)N([C@H](C)CO)C[C@H]2C)c1,-52,.,.,.
Cc1cccc(Oc2nccc(C(F)(F)F)c2C(=O)Nc2ccc(F)cc2F)c1,-85,.,.,.
O=C(O)/C=C/c1cnc[nH]1,-106,.,.,.
CCCOc1ccc2ccccc2c1/C=C1\SC(=O)NC1=O,-76,.,.,.
CCN(CC)CCNC(=O)c1ccc2c(c1NCCO)C(=O)c1ccccc1C2=O,-92,.,.,.
N#Cc1ccccc1COC(=O)c1ccc2c(c1)OCCO2,?,-9,11,-16
O=C(Nc1ccc(F)cc1)C1CCCN1S(=O)(=O)c1cccc2nsnc12 (stereo unspecified),-41,.,.,.
CCOC(=O)C(CC)(CC)C(=O)/C=C/c1ccc(Br)cc1,-57,.,.,.
CC(C)(C)c1ccc(C(=O)NCCN2CCOCC2)cc1,-65,.,.,.
CC1(C)CCCN(C(=O)N2c3ccccc3Sc3ccccc32)C1,?,-23,14,82
SMILES,PGC1a Ac signal,G6PC hep suppr,Hep PCK1 suppr,PGC1a hep suppr
COc1ccc(N(C(=O)c2snc(C(N)=O)c2N)C(C(=O)NC2CCCCC2)c2ccc(F)cc2)c(OC)c1 (stereo unspecified),?,-20[8 µM],119,72
CC(C)c1nc2sc3c(NCc4ccco4)ncnc3c2c2c1COC(C)(C)C2,-59,.,.,.
COc1ccc(S(=O)(=O)Nc2ccc3c(c2)C(=O)N([C@@H](C)CO)C[C@@H](C)[C@H](CN(C)S(=O)(=O)c2ccc(Cl)cc2)OCCCC[C@H](C)O3)cc1,-49,161,73,67
COc1ccc(C(=O)Nc2cccc(NC(=O)c3ccc(OC)c(OC)c3)n2)cc1OC,-61,.,.,.
CCCNC(=O)[C@H]1[C@H](CO)[C@H]2Cn3c(ccc(-c4ccccc4)c3=O)[C@H]2N1C(=O)C1CC1,-41,.,.,.
CSCC[C@H](NC(=O)c1ccc(Br)o1)c1nnc2ccccn12,-43,.,.,.
C=C1C(=O)[C@]23C[C@H]1CC[C@H]2[C@]1(C)[C@@H](OC(C)=O)CC[C@@](C)(C(=O)OC)[C@H]1C[C@@H]3OC(C)=O,-94,.,.,.
C[C@@H]1CN([C@H](C)CO)C(=O)c2cc(N(C)C)ccc2O[C@@H](C)CCCCO[C@H]1CN(C)C(=O)Nc1ccccc1,67*,-5[23.5 µM],-7.9[23.5 µM],17
CC1CCCCC1NC(=O)C1CCN(S(=O)(=O)N2CCOCC2)CC1 (stereo unspecified),-43,.,.,.
N#Cc1cccc(C(c2nnnn2C2CCCC2)N2CCCCCC2)c1 (stereo unspecified),?,33,231,92
CCOC(=O)C1=C(CNCc2ccc(C)cc2)NC(=O)NC1c1cc(C)ccc1C (stereo unspecified),-50,.,.,.
O=C(CCc1nc2ccccc2c(=O)[nH]1)Nc1ccc(N2CCCCC2)cc1,100*,42,.,87
CC(C)(C)c1ccc(CCC2OCC(C[N+]3(C)CCOCC3)O2)cc1 (stereo unspecified),-73,.,.,.
CCCCCOC(=O)Cc1c(O)c2ccccc2n(C)c1=O,-43,-30,-16,-27
Cc1nn(CC(=O)Nc2ccc(C(C)C)cc2)c(C)c1[N+](=O)[O-],-43,.,.,.
CCCOc1ccc(C(=O)Nc2cccnc2)cc1,77*,-38,57,54
O=C(Nc1cccnc1)c1ccc(Oc2ccccc2)cc1,78*,-14,9.5,?
O=C(COc1ccccc1)N1CCN=C1SCc1ccccc1,-43,.,.,.
CO[C@@H]1CN(C)C(=O)c2cc(NC(C)=O)ccc2OC[C@H](C)N(Cc2cc(F)ccc2F)C[C@H]1C,-55,.,.,.
O=C(CC1CC1)N[C@@H]1CC[C@@H](CCNS(=O)(=O)c2ccc(Cl)cc2)O[C@@H]1CO,-56,.,.,.
COc1ccc(N(C(=O)c2csnn2)C(C(=O)NC2CCCC2)c2cccs2)cc1 (stereo unspecified),53*,33,.,?
CCCCCSc1nnc(C)c(=O)[nH]1,-91,.,.,.
Cc1ccc(CC(=O)Nc2nccs2)cc1,-51,.,.,.
CCCSCC(=O)Nc1ncc2c(n1)-c1ccccc1CC2,-45,.,.,.
NC(=O)C1CCCc2c1[nH]c1ccc(Cl)cc21 (stereo unspecified),.,1,-3,11
SMILES,PGC1a Ac signal,G6PC hep suppr,Hep PCK1 suppr,PGC1a hep suppr
O=C1c2ccccc2-c2c1cccc2C(=O)N1CCN(C(=O)c2ccco2)CC1,-43,.,.,.
CCC(=O)N(CC)c1nc(-c2ccc(OC)cc2)cs1,-48,-10,-26,65
CCN(CC)c1ccc(S(=O)(=O)N2CCOCC2)cc1NC(=O)Cn1nc(C)c([N+](=O)[O-])c1C,-48,.,.,.
C=C[C@H]1CN2CCC1C[C@H]2[C@H](O)c1ccnc2ccc(OC)cc12 (stereo partly specified),-48,.,.,.
c1ccc(C(c2nnnn2Cc2cccs2)N2CCN(C3CCCC3)CC2)cc1 (stereo unspecified),-42,27,34,38
Cc1ccc2nsnc2c1S(=O)(=O)N(Cc1ccco1)Cc1cc2cccc(C)c2[nH]c1=O,-47,.,.,.
Cc1ccc(/C=N/N2CCN(Cc3ccccc3)CC2)cc1,-54,.,.,.
COCCCNC(=O)c1cc(=O)n(Cc2ccc(Cl)cc2)c2ccccc12,-45,.,.,.
CC(C)C(c1nnnn1Cc1ccccc1)N(Cc1ccco1)Cc1cccs1 (stereo unspecified),91*,316,67,95
O=C(COCc1cc(-c2ccc3c(c2)OCO3)on1)Nc1cccnc1,94*,3,43,?
O=C(Cc1ccccc1)Nc1ccc(NC(=O)c2ccco2)nc1,?,-6,-48,84
O=C(Nc1cccn2ncnc12)C(Cl)Cl,-2,.,.,.
O=S(=O)(Nc1nc2c(s1)CCCC2)c1ccc(F)cc1,-49,.,.,.

# Screening results deposited in PubChem BioAssay by Broad Institute.
